We go through 15 compounds from ChEMBL document CHEMBL1133797, “Synthesis and structure--activity analysis of novel dihydropyridine derivatives to overcome multidrug resistance” (Bioorg Med Chem Lett, 2001).

Assay [1] has as its system KB 3-1. Description: Resistance index determined as the ratio of IC50 of doxorubicin with compound (1 ug/mL) in KB VJ300 cells divided by the control tested in vitro. Format: functional, Homo sapiens.
Assay [2] is filed under the species Rattus norvegicus. Description: Calcium antagonistic activity determined by the inhibitory effect on high-potassium depolarization-induced contracture in isolated rat aorta. Format: functional.
Assay [3] concerns Mus musculus. Put plainly: Survival days of vincristine (0.1 mg/kg, ip) treated mice after 100 mg/kg, ip dose divided by survival days of mice treated by vincristine (0.1 mg/kg, ip) alone. The assay is classed as functional. As to conditions: route intraperitoneal. The method, boiled down:
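Mice bearing P388 leukemia cells were given vincristine 0.1 mg/kg ip together with the test agent at 100 mg/kg ip. Survival days were recorded. Antitumor activity (%) is survival days with the combination divided by survival days of mice given vincristine 0.1 mg/kg ip alone.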

Assay [4] has as its system Mus musculus. Put plainly: Survival days of vincristine (0.1 mg/kg, ip) treated mice after 30 mg/kg, ip dose divided by survival days of mice treated by vincristine (0.1 mg/kg, ip) alone. Format: functional. As to conditions: route intraperitoneal. An outline of the steps:
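In P388 leukemia-bearing mice, the test agent was dosed at 30 mg/kg ip with vincristine 0.1 mg/kg ip. Survival time was recorded. The value (%) is the ratio of survival days under the combination to survival days under vincristine 0.1 mg/kg ip alone.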

pIC50: −log10 of the molar value.

As for `CCCCCC1C(C(=O)OCCc2ccc(N(C)C)cc2)=C(C)N=C(C)/C1=C(/O)OCCCN1CCN(C(c2ccccc2)c2ccccc2)CC1` (stereo unspecified), the Resistance index in assay [1] was found to be 23.5.

As for `CCCCCC1C(C(=O)OCCCc2ccccc2)=C(C)N=C(C)/C1=C(/O)OCCCc1ccccc1` (stereo unspecified), the Resistance index in assay [1] is 22.7.

Broadly, the pIC50 is the negative decadic logarithm of the IC50, by convention in mol/L. As to `CCCCCC1C(C(=O)OCCN(C)Cc2ccccc2)=C(C)N=C(C)/C1=C(/O)OCCN(C)Cc1ccccc1` (stereo unspecified), the pIC50 in assay [2] is 3.94. The Resistance index in assay [1] was determined as 3.9. In assay [3], this compound yielded an Activity of 128%.

As to `CCCCCC1C(C(=O)OCCCc2ccccn2)=C(C)N=C(C)/C1=C(/O)OCCCN1CCN(C(c2ccccc2)c2ccccc2)CC1` (stereo unspecified), the Resistance index in assay [1] is recorded as 1.7. Also, in assay [3], the Activity was 120%.

As to `CCCCCC1C(C(=O)OCCCc2cccnc2)=C(C)N=C(C)/C1=C(/O)OCCCN1CCN(C(c2ccccc2)c2ccccc2)CC1` (stereo unspecified), the Activity in assay [4] is listed as 143%. For the same compound, the negative logarithm of the IC50 (pIC50) in assay [2] is 3.76. For the same compound, in assay [1], the Resistance index worked out at 1.1.

In the case of `CCCCCC1C(C(=O)OCCN(C)Cc2ccccc2)=C(C)N=C(C)/C1=C(/O)OCCCc1cccnc1` (stereo unspecified), in assay [2], the negative-log IC50 (pIC50) was 3.87. The Resistance index in assay [1] worked out at 1.4. The compound also came in with an Activity in assay [3] of 144%.

As to `CC1=NC(C)=C(C(=O)OCc2ccncc2)C(C2=C(C)SCCS2)/C1=C(\O)OCc1ccncc1` (stereo unspecified), the negative-log IC50 (pIC50) in assay [2] is 5.06.

Take `CCCCCC1C(C(=O)OCCc2ccc(N(C)C)cc2)=C(C)N=C(C)/C1=C(/O)OCCc1ccc(N(C)C)cc1` (stereo unspecified): the Resistance index in assay [1] came to 11.2.

Take `CCCCCC1C(C(=O)OCCCc2cccnc2)=C(C)N=C(C)/C1=C(/O)OCCCc1cccnc1` (stereo unspecified): the pIC50 in assay [2] was 4.34. For the same compound, the Resistance index in assay [1] stood at 2. For the same compound, the Activity in assay [3] amounted to 161%.

For the compound `CCCCCC1C(C(=O)OCCCc2ccncc2)=C(C)N=C(C)/C1=C(/O)OCCCN1CCN(C(c2ccccc2)c2ccccc2)CC1` (stereo unspecified), the Resistance index in assay [1] turned out to be 1.

For the compound `CCCCCC1C(C(=O)O/C=C/Cc2cccnc2)=C(C)N=C(C)/C1=C(/O)O/C=C/Cc1cccnc1` (stereo unspecified), the Resistance index in assay [1] turned out to be 1.8. Further, the Activity in assay [3] turned out to be 89%.

Turning to `CCCCCC1C(C(=O)OCCCc2cccnc2)=C(C)N=C(C)/C1=C(/O)OCCCN1CCN(Cc2ccccc2)CC1` (stereo unspecified), in assay [2], the negative-log IC50 (pIC50) was 4.48. The Resistance index in assay [1] came out at 1. The same compound registered an Activity in assay [3] of 150%.

Consider `CCCCCC1C(C(=O)OCCCN2CCN(Cc3ccccc3)CC2)=C(C)N=C(C)/C1=C(/O)OCCCN1CCN(Cc2ccccc2)CC1` (stereo unspecified), for which the pIC50 in assay [2] is 3.64. Besides, in assay [1], the Resistance index is on record as 1.1. For the same compound, the Activity in assay [3] was 127%.

As to `CCCCCC1C(C(=O)OCCc2ccc(N(C)C)cc2)=C(C)N=C(C)/C1=C(/O)OCCCc1cccnc1` (stereo unspecified), the pIC50 in assay [2] was 4.35. In addition, the Resistance index in assay [1] is listed as 1.8. The Activity in assay [3] amounted to 125%.

Turning to `COC(=O)C1=C(C)NC(C)=C(C(=O)OCCN(C)Cc2ccccc2)C1c1cccc([N+](=O)[O-])c1` (stereo unspecified) [NICARDIPINE], the pIC50 in assay [2] is 5.85.
